Measurements: ChEMBL document CHEMBL3351394 (J Med Chem, 2014)
The source made the active and inactive calls. The calls are words filed in the database; no cut-off is given here.

molecular target: T1, Bile acid receptor (Homo sapiens, UniProt Q96RI1); experiment: Antagonist activity at human FXR expressed in human HeLa cells assessed as inhibition of receptor activation by BSEP promoter-driven firefly luciferase reporter gene assay; assay type: cell-based; settings: not given
T1 sequence (Q96RI1 whole entry): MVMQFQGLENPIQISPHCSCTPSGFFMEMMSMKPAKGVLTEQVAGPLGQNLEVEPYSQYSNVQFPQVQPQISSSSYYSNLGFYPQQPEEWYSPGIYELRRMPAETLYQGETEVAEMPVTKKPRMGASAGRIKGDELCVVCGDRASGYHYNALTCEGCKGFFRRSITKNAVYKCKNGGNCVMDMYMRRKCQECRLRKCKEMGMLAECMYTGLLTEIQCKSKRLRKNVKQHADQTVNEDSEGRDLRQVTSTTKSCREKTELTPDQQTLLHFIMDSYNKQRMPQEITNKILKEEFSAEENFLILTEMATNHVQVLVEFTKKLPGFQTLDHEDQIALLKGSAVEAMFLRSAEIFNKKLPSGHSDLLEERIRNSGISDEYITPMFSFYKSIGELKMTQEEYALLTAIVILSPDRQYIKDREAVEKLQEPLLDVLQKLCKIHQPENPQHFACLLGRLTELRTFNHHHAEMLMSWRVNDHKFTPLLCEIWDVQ
How it was run: (§1)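 HeLa cells were calcium-phosphate transfected with pcDNA3-hFXR, pSG5-hRXR, a BSEP-promoter firefly luciferase (BSEP-pGL3) and pRL-SV40, then kept in 0.5% charcoal-stripped FCS. 24 h post-transfection, compound in 0.1% DMSO was added for 24 h; in antagonist mode it was given in competition with GW4064. Dual-luciferase firefly/renilla RLU gave fold over untreated and activity relative to 3 μM GW4064. Triplicate wells, ≥3 independent runs.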

Question: With COc1ccc(NC(=O)c2ccc(C(C)(C)C)cc2)c(C(=O)Nc2cccc(C(=O)O)c2)c1 as the compound, how does the IC50 read?
Answer: Its IC50 is 15100 nM.

Question: How did the IC50 turn out when CC(C)(C)c1ccc(C(=O)Nc2ccc(Cl)cc2C(=O)Nc2cccc(C(=O)O)c2)cc1 was run?
Answer: The IC50 was 12300 nM.

molecular target: T1, Bile acid receptor; experiment: Agonist activity at human FXR expressed in human HeLa cells assessed as receptor activation by BSEP promoter-driven firefly luciferase reporter gene assay; assay type: cell-based; settings: hela

Question: With CC(C)(C)c1ccc(NC(=O)c2ccccc2NC(=O)c2cccc(C(=O)O)c2)cc1 as the compound, how does the EC50 read?
Answer: The EC50 was “Not Active”.

same assay, conditions: read-out: EC50

Question: O=C(O)c1cccc(NC(=O)c2ccccc2NC(=O)c2ccc(Br)cc2)c1 was tested. Which EC50 did it give?
Answer: The EC50 was 3700 nM.

Question: For Cc1ccc(NC(=O)c2ccccc2NC(=O)c2ccc(C(C)(C)C)cc2)cc1C(=O)O, which EC50 is on record?
Answer: Its EC50 is 45 nM.

Question: How did the EC50 turn out when CC(C)(C)c1ccc(C(=O)Nc2ccccc2C(=O)Nc2cccc(CCC(=O)O)c2)cc1 was run?
Answer: Its EC50 is 64 nM.

Question: How did the EC50 turn out when CC(C)(C)c1ccc(C(=O)Nc2cc(Br)ccc2C(=O)Nc2cccc(C(=O)O)c2)cc1 was run?
Answer: Its EC50 is 48 nM.

Question: For CC(C)(C)c1ccc(C(=O)Nc2ccccc2C(=O)Nc2ccc(Cl)c(C(=O)O)c2)cc1, which EC50 is on record?
Answer: Its EC50 is 280 nM.

Question: How did the EC50 turn out when Cc1ccc(NC(=O)c2ccc(Cl)cc2NC(=O)c2ccc(C(C)(C)C)cc2)cc1C(=O)O was run?
Answer: The EC50 was 110 nM.

Question: Which EC50 does the source give for CC(C)(C)c1ccc(C(=O)Nc2ccccc2C(=O)Nc2cccc(-c3nnn[nH]3)c2)cc1 here?
Answer: The EC50 was 2900 nM.

Question: With O=C(O)c1cccc(NC(=O)c2ccccc2NC(=O)c2ccc(C(F)(F)F)c(F)c2)c1 as the compound, how does the EC50 read?
Answer: Its EC50 is 5000 nM.

Question: How did the EC50 turn out when Cc1ccc(C(=O)Nc2cccc(C(=O)O)c2)c(NC(=O)c2ccc(C(C)(C)C)cc2)c1 was run?
Answer: Its EC50 is 61 nM.

Question: For Cc1c(NC(=O)c2ccccc2NC(=O)c2ccc(C(C)(C)C)cc2)cccc1C(=O)O, which EC50 is on record?
Answer: Its EC50 is 42 nM.

Question: Which EC50 does the source give for COc1cccc(NC(=O)c2ccccc2NC(=O)c2ccc(C(C)(C)C)cc2)c1 here?
Answer: Its EC50 is 380 nM.

Question: Which EC50 does the source give for CSc1cccc(NC(=O)c2ccccc2NC(=O)c2ccc(C(C)(C)C)cc2)c1 here?
Answer: Its EC50 is 200 nM.

Question: Which EC50 does the source give for O=C(O)c1cccc(NC(=O)c2ccccc2NC(=O)c2ccc3c(c2)OCCO3)c1 here?
Answer: Its EC50 is 4900 nM.

Question: Which EC50 does the source give for CC(C)(C)c1ccc(C(=O)Nc2ccccc2C(=O)Nc2cccc(CC(=O)O)c2)cc1 here?
Answer: Its EC50 is 420 nM.

Question: Which EC50 does the source give for COc1ccc(NC(=O)c2ccccc2NC(=O)c2ccc(C(C)(C)C)cc2)cc1C(=O)O here?
Answer: Its EC50 is 47 nM.

Question: Which EC50 does the source give for CC(C)(C)c1ccc(C(=O)Nc2ccccc2C(=O)Nc2cc(C(=O)O)ccc2F)cc1 here?
Answer: The EC50 was 480 nM.

Question: COc1ccc(NC(=O)c2ccccc2NC(=O)c2ccc(C(C)(C)C)cc2)cc1OC was tested. Which EC50 did it give?
Answer: Its EC50 is 71 nM.

Question: With COc1ccc(C(=O)Nc2ccc(C)c(C(=O)O)c2)c(NC(=O)c2ccc(C(C)(C)C)cc2)c1 as the compound, how does the EC50 read?
Answer: The EC50 was 87 nM.

Question: How did the EC50 turn out when CC(C)(C)c1ccc(C(=O)Nc2ccccc2C(=O)Nc2cc(C(=O)O)ccc2Cl)cc1 was run?
Answer: Its EC50 is 1100 nM.

Question: With COc1ccc(C(=O)O)cc1NC(=O)c1ccccc1NC(=O)c1ccc(C(C)(C)C)cc1 as the compound, how does the EC50 read?
Answer: Its EC50 is 4700 nM.

Question: CC(C)(C)c1ccc(C(=O)Nc2ccccc2C(=O)Nc2cccc(C#N)c2)cc1 was tested. Which EC50 did it give?
Answer: The EC50 was 230 nM.

Question: With CC(C)(C)c1ccc(C(=O)Nc2ccccc2C(=O)Nc2cccc(C(N)=O)c2)cc1 as the compound, how does the EC50 read?
Answer: The EC50 was 74 nM.

Question: With O=C(/C=C/c1ccccc1)Nc1ccccc1C(=O)Nc1cccc(C(=O)O)c1 as the compound, how does the EC50 read?
Answer: Its EC50 is 5200 nM.

Question: For CC(C)(C)c1ccc(C(=O)Nc2cc(Cl)ccc2C(=O)Nc2cccc(C(=O)O)c2)cc1, which EC50 is on record?
Answer: Its EC50 is 47 nM.

Question: CC(C)(C)c1ccc(C(=O)Nc2ccccc2C(=O)Nc2ccc(Br)c(C(=O)O)c2)cc1 was tested. Which EC50 did it give?
Answer: The EC50 was 150 nM.

Question: Which EC50 does the source give for Cc1ccc(C(=O)Nc2ccc(C)c(C(=O)O)c2)c(NC(=O)c2ccc(C(C)(C)C)cc2)c1 here?
Answer: Its EC50 is 43 nM.

Question: Which EC50 does the source give for O=C(O)c1cccc(NC(=O)c2ccccc2NC(=O)c2ccc(C(F)(F)F)cc2)c1 here?
Answer: The EC50 was 6900 nM.

Question: CC(C)(C)c1ccc(C(=O)Nc2ccccc2C(=O)Nc2cccc(C(=O)O)c2)cc1 was tested. Which EC50 did it give?
Answer: The EC50 was 280 nM.

Question: How did the EC50 turn out when CC(=O)c1cccc(NC(=O)c2ccccc2NC(=O)c2ccc(C(C)(C)C)cc2)c1 was run?
Answer: The EC50 was 480 nM.

Question: How did the EC50 turn out when O=C(O)c1cccc(NC(=O)c2ccccc2NC(=O)c2ccc3c(c2)OCO3)c1 was run?
Answer: Its EC50 is 10000 nM.

molecular target: T2, Bile acid receptor (Homo sapiens) (UniProt Q96RI1); experiment: Agonist activity at FXR in human HepG2 cells assessed as induction of BSEP mrNA expression at 3 uM by quantitative PCR method; assay type: cell-based; settings: not given
T2 sequence (whole entry): T1 sequence (Q96RI1 whole entry)
How it was run: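 HepG2 cells were seeded at 2 × 10⁶ per well. After 24 h they were switched to MEM with 1% charcoal-stripped FCS, and 24 h later dosed with compound (0.1, 0.3, 1, 3, 10 μM; 0.1% DMSO final) for 24 h. Total RNA was reverse transcribed and analysed by qPCR, GAPDH-normalized, ΔΔCt method. Samples were run in duplicate in ≥4 independent experiments.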

Question: Which Activity does the source give for CC(C)c1onc(-c2c(Cl)cccc2Cl)c1COc1ccc(/C=C/c2cccc(C(=O)O)c2)c(Cl)c1 here?
Answer: Its Activity is 1520%.

molecular target: T2, Bile acid receptor (Homo sapiens); experiment: Antagonist activity at human FXR expressed in human HeLa cells assessed as inhibition of receptor activation by BSEP promoter-driven firefly luciferase reporter gene assay relative to untreated control; assay type: cell-based; settings: concentration not given here; how it was run: as §1

Question: Which inhibition does the source give for COc1ccc(NC(=O)c2ccc(C(C)(C)C)cc2)c(C(=O)Nc2cccc(C(=O)O)c2)c1 here?
Answer: The inhibition was 10%.

Question: CC(C)(C)c1ccc(C(=O)Nc2ccc(Cl)cc2C(=O)Nc2cccc(C(=O)O)c2)cc1 was tested. Which inhibition did it give?
Answer: The inhibition was 15%.

molecular target: T2, Bile acid receptor (Homo sapiens); experiment: Agonist activity at human FXR expressed in human HeLa cells assessed as receptor activation at 30 uM by BSEP promoter-driven firefly luciferase reporter gene assay relative to 3 uM GW4064; assay type: cell-based; settings: not given; how it was run: as §1

Question: Which Activity does the source give for CC(C)(C)c1ccc(C(=O)Nc2cc([N+](=O)[O-])ccc2C(=O)Nc2cccc(C(=O)O)c2)cc1 here?
Answer: The Activity was “inactive”.

Question: For Nc1ccccc1C(=O)Nc1cccc(C(=O)O)c1, which Activity is on record?
Answer: The Activity was “inactive”.

Question: With O=C(Cc1ccccc1)Nc1ccccc1C(=O)Nc1cccc(C(=O)O)c1 as the compound, how does the Activity read?
Answer: Its Activity is “inactive”.

Question: With CC(C)(C)c1ccc(C(=O)Nc2cccc(Cl)c2C(=O)Nc2cccc(C(=O)O)c2)cc1 as the compound, how does the Activity read?
Answer: Its Activity is “inactive”.

Question: CC(C)(C)c1ccc(C(=O)Nc2c(Cl)cccc2C(=O)Nc2cccc(C(=O)O)c2)cc1 was tested. Which Activity did it give?
Answer: Its Activity is “inactive”.

Question: With O=C(O)c1cccc(NC(=O)c2ccccc2NC(=O)c2cc(C(F)(F)F)cc(C(F)(F)F)c2)c1 as the compound, how does the Activity read?
Answer: The Activity was “inactive”.

Question: COc1ccc(NC(=O)c2ccc(C(C)(C)C)cc2)c(C(=O)Nc2cccc(C(=O)O)c2)c1 was tested. Which Activity did it give?
Answer: Its Activity is “inactive”.

Question: Which Activity does the source give for CC(C)(C)c1ccc(C(=O)Nc2ccccc2C(=O)Nc2ccc([N+](=O)[O-])c(C(=O)O)c2)cc1 here?
Answer: Its Activity is “inactive”.

Question: With Cc1ccc(C(=O)O)cc1NC(=O)c1ccccc1NC(=O)c1ccc(C(C)(C)C)cc1 as the compound, how does the Activity read?
Answer: The Activity was “inactive”.

Question: How did the Activity turn out when COc1cc(NC(=O)c2ccccc2NC(=O)c2ccc(C(C)(C)C)cc2)cc(OC)c1OC was run?
Answer: Its Activity is “inactive”.
